Activity data for nine compounds are collected here from ChEMBL document CHEMBL1781959, “Synthesis and in vitro antitumor activity of substituted quinazoline and quinoxaline derivatives: search for anticancer agent” (Eur J Med Chem, 2011).

Format in all cases: functional
Assay [1] can be described thus: Anticancer activity against human […] cells assessed as cell growth promotion at 10^-5 M after 48 hrs by SRB assay relative to control.
For the next assay, the system named is TK-10. As to the kind of experiment: Anticancer activity against human TK10 cells assessed as cell growth promotion at 10^-5 M after 48 hrs by SRB assay relative to control. For orientation: Sulforhodamine B stains cellular protein and so reports cell mass.
The test system of a further assay is MDA-MB-231. As to the kind of experiment: Anticancer activity against human MDA-MB-231 cells assessed as cell growth promotion at 10^-5 M after 48 hrs by SRB assay relative to control.
For the next assay, the system named is HL-60(TB). As to the kind of experiment: Anticancer activity against human HL-60(TB) cells assessed as cell growth promotion at 10^-5 M after 48 hrs by SRB assay relative to control. A digest of the protocol: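 NCI-60 single-dose screen: compound at 10^-5 M, 48 h at 37 °C, 5% CO2; cells grown in RPMI 1640 with 5% FBS and 2 mM L-glutamine, pre-incubated 24 h before dosing. Adherent cells fixed with cold TCA; endpoint is sulforhodamine B protein staining. Percent growth of treated cells is reported relative to untreated control.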

Another assay relates to CAKI-1. As to the kind of experiment: Anticancer activity against human Caki1 cells assessed as cell growth promotion at 10^-5 M after 48 hrs by SRB assay relative to control.
The subject of a further assay is OVCAR-4. As to the kind of experiment: Anticancer activity against human OVCAR4 cells assessed as cell growth promotion at 10^-5 M after 48 hrs by SRB assay relative to control.
In another assay the test system is U-251. As to the kind of experiment: Anticancer activity against human U251 cells assessed as cell growth promotion at 10^-5 M after 48 hrs by SRB assay relative to control.
A further assay concerns IGROV-1. As to the kind of experiment: Anticancer activity against human IGROV1 cells assessed as cell growth promotion at 10^-5 M after 48 hrs by SRB assay relative to control.
In the next assay the test system is DU-145. As to the kind of experiment: Anticancer activity against human DU145 cells assessed as cell growth promotion at 10^-5 M after 48 hrs by SRB assay relative to control.
Another assay has as its system SR. As to the kind of experiment: Anticancer activity against human SR cells assessed as cell growth promotion at 10^-5 M after 48 hrs by SRB assay relative to control.
The next assay deals with OVCAR-3. As to the kind of experiment: Anticancer activity against human OVCAR3 cells assessed as cell growth promotion at 10^-5 M after 48 hrs by SRB assay relative to control.
The subject of a further assay is HOP-62. As to the kind of experiment: Anticancer activity against human HOP62 cells assessed as cell growth promotion at 10^-5 M after 48 hrs by SRB assay relative to control.
The test system of the next assay is COLO 205. As to the kind of experiment: Anticancer activity against human COLO205 cells assessed as cell growth promotion at 10^-5 M after 48 hrs by SRB assay relative to control.
Another assay concerns NCI-H226. As to the kind of experiment: Anticancer activity against human NCI-H226 cells assessed as cell growth promotion at 10^-5 M after 48 hrs by SRB assay relative to control.
In the next assay the test system is HT-29. As to the kind of experiment: Anticancer activity against human HT-29 cells assessed as cell growth promotion at 10^-5 M after 48 hrs by SRB assay relative to control.
For another assay, the system named is SNB-75. As to the kind of experiment: Anticancer activity against human SNB75 cells assessed as cell growth promotion at 10^-5 M after 48 hrs by SRB assay relative to control.
A further assay concerns BT-549. As to the kind of experiment: Anticancer activity against human BT549 cells assessed as cell growth promotion at 10^-5 M after 48 hrs by SRB assay relative to control.
Another assay relates to NCI-H522. As to the kind of experiment: Anticancer activity against human NCI-H522 cells assessed as cell growth promotion at 10^-5 M after 48 hrs by SRB assay relative to control.
For the next assay, the system named is SK-MEL-2. As to the kind of experiment: Anticancer activity against human SK-MEL-2 cells assessed as cell growth promotion at 10^-5 M after 48 hrs by SRB assay relative to control.

`C(=C\c1nc2ccccc2nc1SCc1nc2ccccc2[nH]1)/c1ccccc1`: the Activity was 47.73% in assay [1]; 44.74% in the assay with TK-10; 77.23% in the assay on MDA-MB-231; 77.83% with HL-60(TB); 77.88% in the assay with CAKI-1; 2.71% with OVCAR-4. For the same compound, the Activity with U-251 is reported as 79.81%; in the assay with IGROV-1, 87.44%; in the assay with DU-145 it was 74.33%; in the assay with SR it was 83.8%; with OVCAR-3, 65.02%; in the assay on HOP-62, 88.3%. The Activity in the assay with COLO 205 was 75.7%; in the assay with NCI-H226, 65.68%.

With `COc1ccc(OC)c(/C=C/c2nc3ccccc3nc2SCc2nc3ccccc3[nH]2)c1`, the Activity in [1] was determined as 77.53%; in the assay on TK-10, 56.15%; in the assay on MDA-MB-231, 96.56%; in the assay with HL-60(TB), 91.21%; in the assay with CAKI-1 it was 83.86%; in the assay with HT-29, 80.4%. Further, the Activity was 104% in the assay with U-251; 79.39% in the assay on IGROV-1; 98.54% in the assay with DU-145; 81.4% with SR; 107% in the assay on OVCAR-3; 87.33% in the assay on HOP-62. In addition, the Activity in the assay with COLO 205 turned out to be 104%; in the assay on NCI-H226, 87.18%.

Turning to `Oc1ccccc1/C=C/c1nc2ccccc2nc1SCc1nc2ccccc2[nH]1`, the Activity in assay [1] amounted to 63.38%; in the assay on TK-10, 43.48%; with MDA-MB-231, 53.69%; with HL-60(TB), 26.78%; in the assay on CAKI-1, 56.68%; in the assay with OVCAR-4, 25.22%. Also, the Activity with HT-29 was 83.56%; in the assay with U-251 it was 83.34%; in the assay with IGROV-1 it was 59.92%; in the assay with DU-145 it was 76.88%; with SR it was 44.46%; in the assay with OVCAR-3, 81.53%. Besides, the Activity with HOP-62 was 73.71%; in the assay with COLO 205 it was 96.37%; in the assay on NCI-H226, 79.35%.

For the compound `COc1cc(/C=C/c2ccc(NC(=O)c3ccccc3NC(=O)c3ccccc3)cc2)ccc1O`, the Activity in assay [1] worked out at 79.36%; in the assay with TK-10, 97.64%; in the assay with SNB-75, 85.88%; with MDA-MB-231, 96.74%; in the assay on HL-60(TB) it was 97.49%; with CAKI-1 it was 95.9%. The Activity in the assay with HT-29 turned out to be 121%; in the assay with BT-549, 95.53%; in the assay with NCI-H522 it was 99.45%; with U-251, 103%; in the assay on IGROV-1, 96.3%; with DU-145, 108%. The Activity is 104% in the assay on SK-MEL-2; 106.41% with SR; 107% in the assay with OVCAR-3; 94.69% with HOP-62; 115% in the assay on COLO 205; 95.46% with NCI-H226.

With `O=c1c2ccccc2nc(-c2ccco2)n1O`, the Activity amounted to 98.03% with TK-10; 86.97% with SNB-75; 93.48% in the assay on MDA-MB-231; 95.84% in the assay on HL-60(TB); 102.81% in the assay on CAKI-1; 114.55% in the assay with OVCAR-4. Further, the Activity in the assay with HT-29 is on record as 103.19%; in the assay on BT-549, 103.7%; in the assay with U-251 it was 110.85%; with IGROV-1 it was 103.91%; in the assay with DU-145, 122.21%; in the assay on SK-MEL-2, 103.59%. In addition, the Activity in the assay on SR turned out to be 94.7%; with OVCAR-3 it was 114.53%; in the assay on HOP-62, 112.74%; in the assay with COLO 205, 107.29%; in the assay on NCI-H226, 97.88%.

`Oc1ccc(/C=C/c2nc3ccccc3nc2SCc2nc3ccccc3[nH]2)cc1`: the Activity amounted to 85.51% in [1]; 107% in the assay on TK-10; 93.68% in the assay on SNB-75; 95.18% in the assay with MDA-MB-231; 84.38% in the assay with HL-60(TB); 76.71% in the assay with CAKI-1. Also, the Activity in the assay with OVCAR-4 is recorded as 107%; in the assay with HT-29, 86.49%; in the assay with U-251, 95.56%; with IGROV-1, 71.03%; in the assay on DU-145, 97.51%; with SR, 99.18%. The Activity worked out at 102% in the assay with OVCAR-3, 101% in the assay on HOP-62, 119% in the assay with COLO 205 and 99.33% in the assay on NCI-H226.

In the case of `N#Cc1ccc(/C=C/c2nc3ccccc3nc2SCc2nc3ccccc3[nH]2)cc1`, the Activity came to 102% in assay [1]; 86.49% in the assay with TK-10; 97.02% in the assay on MDA-MB-231; 94.7% in the assay with HL-60(TB); 111% in the assay on CAKI-1; 89.43% with HT-29. The Activity came out at 107% with U-251; 103% in the assay with IGROV-1; 103% with DU-145; 97.73% in the assay on SR; 110% with OVCAR-3; 99.49% with HOP-62. Also, the Activity in the assay on COLO 205 turned out to be 105%; in the assay on NCI-H226, 95.59%.

Regarding `CN(C)c1ccc(/C=C/c2nc3ccccc3nc2SCc2nc3ccccc3[nH]2)cc1`, the Activity was determined as 100% in assay [1]; 113% in the assay on TK-10; 89.23% in the assay with MDA-MB-231; 87.19% in the assay with HL-60(TB); 107% in the assay on CAKI-1; 101% in the assay with HT-29. For the same compound, the Activity in the assay with U-251 is 102%; in the assay on IGROV-1 it was 116%; in the assay with DU-145, 95.35%; in the assay on SR it was 79.22%; in the assay on OVCAR-3, 107%; in the assay with HOP-62 it was 100%. Moreover, the Activity in the assay on COLO 205 worked out at 110%; in the assay on NCI-H226 it was 105%.

Regarding `O=C(Nc1ccccc1C(=O)Nc1ccc(/C=C/C=C/c2ccccc2)cc1)c1ccccc1`, the Activity was 63.43% in [1]; 114% in the assay with TK-10; 82.74% with SNB-75; 87.48% in the assay on MDA-MB-231; 92.43% in the assay with HL-60(TB); 83.56% in the assay on CAKI-1. In addition, the Activity in the assay on HT-29 is reported as 111%; in the assay with BT-549, 86.19%; with NCI-H522, 70.1%; with U-251 it was 95.87%; in the assay with IGROV-1 it was 78.34%; in the assay on DU-145, 111%. For the same compound, the Activity was 96.46% with SK-MEL-2; 70.89% with SR; 88.79% in the assay on OVCAR-3; 93.96% in the assay on HOP-62; 121% with COLO 205; 84.69% in the assay with NCI-H226.
